We go through five compounds from ChEMBL document CHEMBL2311353, “Synthesis and antiproliferative activities of N-(naphthalen-2-yl)acetamide and N-(substituted phenyl)acetamide bearing quinolin-2(1H)-one and 3,4-dihydroquinolin-2(1H)-one derivatives” (Eur J Med Chem, 2013).

A short description of test [1]: Antiproliferative activity against human NPC-TW01 cells after 72 hrs by MTT assay. It counts as functional, cell-based. As to conditions: NPC-TW01, 72 h. The essentials: (§1)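 Log-phase cells were seeded, left overnight, then exposed to a range of compound concentrations for 72 h. MTT at 0.4 mg/mL in MEM was added for 2 h, and formazan was read at 570 nm. GI50 was taken from percent conversion relative to mock-treated controls.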
(Formazan colour is commonly taken as a measure of viable cells.)

A further test deals with A498. The experiment in a line: Antiproliferative activity against human A498 cells after 72 hrs by MTT assay. It counts as functional, cell-based. As to conditions: A498, 72 h. The essentials: as §1
The test system of a further test is NCI-H661. The experiment in a line: Antiproliferative activity against human NCI-H661 cells after 72 hrs by MTT assay. It counts as functional, cell-based. As to conditions: NCI-H661, 72 h. An outline of the steps:
as §1

A short description of test [2]: Antiproliferative activity against human Hep3B cells after 72 hrs by MTT assay. It counts as functional, cell-based, Hep 3B2. An outline of the steps:
as §1

The next test has as its system MKN-45. The experiment in a line: Antiproliferative activity against human MKN45 cells after 72 hrs by MTT assay. It is filed as functional, cell-based. As to conditions: MKN-45, 72 h. The essentials:
as §1

SMILES strings stand for the structures.

Consider `O=C(COc1ccc2c(c1)NC(=O)CC2)Nc1ccc(-c2ccccc2)cc1`, for which the half-maximal inhibitory concentration (IC50) – broadly, the midpoint of a concentration-inhibition curve – in test [1] is 2.9 µM; with A498, 12 µM; in the test with NCI-H661, 15.4 µM; in test [2], 8.1 µM; with MKN-45, 32.4 µM.

As to `O=C(COc1ccc2c(c1)NC(=O)CC2)Nc1ccccc1`, the IC50 was 16 µM in test [1]; 12 µM in the test on A498; 21.8 µM with NCI-H661; 27.2 µM in test [2]; 32.4 µM with MKN-45.

On to `COc1ccc(NC(=O)COc2ccc3c(c2)NC(=O)CC3)cc1`, for which the IC50 in test [1] was determined as 13.1 µM; in the test on A498, 19.3 µM; in the test on NCI-H661, 16.4 µM; in test [2] it was 31.1 µM; in the test on MKN-45 it was 36.3 µM.

For the compound `O=C(COc1ccc2c(c1)NC(=O)CC2)Nc1ccc2ccccc2c1`, the IC50 was 8.9 µM in test [1]; 8.6 µM in the test on A498; 11.2 µM in the test on NCI-H661; 19.2 µM in test [2]; 26.9 µM in the test with MKN-45.

In the case of `O=C(COc1ccc2c(c1)NC(=O)CC2)Nc1ccc(F)cc1`, the half-inhibitory concentration (IC50) in test [1] amounted to 15.8 µM; in the test on A498, 11.3 µM; with NCI-H661, 15.3 µM; in test [2], 27 µM; in the test with MKN-45, 38.6 µM.
